Results of several laboratories.
Target: Casein kinase I isoform gamma-2 (CSNK1G2, Homo sapiens, UniProt P78368)

Compound | read-out | method | tested at | remaining binding
CNCc1ccccc1-c1csc([C@@H](C)Nc2nc(C)nc3cc(OC)c(OC)cc23)c1 | cell-free assay | competition with immobilised ligand | 1 µM | 98%
O=C(NCC1CCOCC1)c1n[nH]cc1NC(=O)c1c(F)cccc1F | binding | competition with immobilised ligand | 1 µM | 83%
CN(C)c1nccc(-c2cnn3ncccc23)n1 | binding |  | 1 µM | 85%
CN([C@@H]1CCc2c(CC(=O)O)c3ccccc3n2C1)S(=O)(=O)c1ccc(F)cc1 | cell-free assay | competition with immobilised ligand | 1 µM | 100%
C[C@H]1CCN(c2nccc(-c3cnn4ncccc34)n2)C1 | binding |  | 1 µM | 64%
COc1cnc(Nc2cccc(S(N)(=O)=O)c2)nc1N1CCN(c2ccccc2)CC1 | binding | competition with immobilised ligand | 1 µM | 100%
Nc1ncc2c(n1)-c1c([nH]c3ccc(C#CC4CC4)cc13)CCCC2 | binding | competition with immobilised ligand | 1 µM | 100%
N[C@H]1CCN(c2nccc(-c3cnn4ncccc34)n2)C1 | binding |  | 1 µM | 98%
O=C1CCc2cc(Nc3cc(OC4CCOCC4)c([N+](=O)[O-])cc3Cl)ccc2N1 | cell-free assay | competition with immobilised ligand | 1 µM | 88%
CN(C)c1nccc(-c2cnc3ncccn23)n1 | binding |  | 1 µM | 89%
O=C(NCCCN1CCOCC1)c1ccc(Nc2ncc(Cl)c(-c3ccc(Cl)s3)n2)cc1 | binding | competition with immobilised ligand | 1 µM | 100%
c1cnn2ncc(-c3ccnc(N4CCC45COC5)n3)c2c1 | binding |  | 1 µM | 77%
COc1ncc2cc3ccccc3nc2c1C#N | cell-free assay | competition with immobilised ligand | 5 µM | 98%
Cn1cc(Cl)c2c(Oc3c(F)cc(Nc4cc(Cl)nc(N)n4)cc3F)ccnc21 | cell-free assay | competition with immobilised ligand | 0.1 µM | 83%
O=C(c1ccc(Nc2nccc(-c3cc4ccccc4s3)n2)cc1)N1CCC(N2CCCC2)CC1 | binding | competition with immobilised ligand | 1 µM | 94%
N#Cc1ccccc1CSc1nnc2c(n1)[nH]c1ccccc12 | binding | competition with immobilised ligand | 10 µM | 81%
CCS(=O)(=O)c1cc2cc(C[C@](O)(CC(C)(C)c3ccc(F)cc3C(N)=O)C(F)(F)F)[nH]c2cn1 | cell-free assay | competition with immobilised ligand | 1 µM | 93%
O=C(c1ccc(Nc2ncc(Cl)c(-c3cc4ccccc4s3)n2)cc1)N1CCC(N2CCCC2)CC1 | binding | competition with immobilised ligand | 1 µM | 100%
CN([C@@H]1CCc2c(CC(=O)O)c3cc(S(C)(=O)=O)ccc3n2C1)S(=O)(=O)c1ccc(F)cc1 | cell-free assay | competition with immobilised ligand | 1 µM | 100%
Cc1cnn2ncc(-c3ccnc(N(C)C)n3)c2c1 | binding |  | 1 µM | 100%
